Measured values taken from the EternaBench riboswitch data.

Experiments:
MS2 coat protein [1] = experiment: apparent Kd, MS2 coat protein; higher = weaker binding; RNA-MaP array; tryptophan 2.4 mM where present
Method in brief: (§1)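 The apparent Kd is reported as the median of filtered per-cluster binding-curve fits. To get these curves, designs transcribed by stalled E. coli RNA polymerase on Illumina sequencing-chip clusters were titrated with SNAP-549-labelled MS2 coat protein from 0.7 or 1.5 nM, doubling to 3 µM. Titrations were run without and then with constant ligand in 100 mM Tris-HCl pH 7.5, 80 mM KCl, 4 mM MgCl2, BSA, DTT, yeast tRNA and Tween-20, and green signal was normalised to red-channel RNA signal and control-cluster median Fmax.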

MS2 coat protein [2] = experiment: apparent Kd, MS2 coat protein; higher = weaker binding; RNA-MaP array; theophylline 2 mM where present
Method in brief: as §1

[3] = designed as: ON switch for tryptophan, no ligand
[4] = ligand present: tryptophan, designed as: ON switch for tryptophan
[5] = designed as: OFF switch for tryptophan, no ligand
[6] = ligand present: tryptophan, designed as: OFF switch for tryptophan
[7] = designed as: ON switch for theophylline, no ligand
[8] = ligand present: theophylline, designed as: ON switch for theophylline
[9] = designed as: OFF switch for theophylline, no ligand
[10] = ligand present: theophylline, designed as: OFF switch for theophylline

Row | Sequence | apparent Kd (MS2 coat protein [1]; [3]) [nM] | apparent Kd (MS2 coat protein [1]; [4]) [nM] | apparent Kd (MS2 coat protein [1]; [5]) [nM] | apparent Kd (MS2 coat protein [1]; [6]) [nM] | other results
1 | AAUGUCGGAUCGGCCGCCACUGGUUGGCCCUGUGUACAUGAGGAUCACCCAUGUCCAUCCCAAACCAGGACCGGGAUCUUUAUGU | 36.1 | 13 | – | – | –
2 | GUUAUAUACUCGGCCGCCACUGAGAGAGUCAUGUAAACAUGAGGAUCACCCAUGUAAUAUAUAUACAGGACCGGGAGUAUGGUAA | – | – | 14.3 | 13.5 | –
3 | AUAAUAAUCCUCAUGUAAGGUCCUCGAUAACGAGGACCGGUACGGCCGCCACUCGAACAUGAGGAUCACCCAUGUACGAGGACCA | 42.5 | 32.6 | – | – | –
4 | ACUACGAAGACGGCCGCCACUGAUAUUCGUAGAUCCAUCAAUACAUGAGGAUCACCCAUGUAUAUCAGGACCGGGUCAAGAUGGU | – | – | 22.6 | 47.2 | –
5 | AGCACUGUGGCGGCCGCCACUACAUAUAGGGUGGUCAGGCCCAUAAUACAUGAGGAUCACCCAUGUAGGACCGGGCCUCAGUGCA | – | – | 15 | 14.8 | –
6 | UACUUGCUGACGGCCGCCACUAGAACAUGAGGAUCACCCAUGUAGGUCCUAGAUUCCUCAUGAACUAGGACCGGGUCAGCAAGAU | – | – | 52.6 | 12.4 | –
7 | UCGGGCAGAGCGGCCGCCACUGUAUGGCGUGCGGAUGACGGAACAUGAGGAUCACCCAUGUUGUUUAGGACCGGGCUUGCCGCGA | – | – | 11.2 | 13.2 | –
8 | ACAUGAGGAUCACCCAUGUUUGAUGUUCCUCGAGGACCGGUACGGCCGCCACUCGAACGAGUGGCGCGCGAGCGCGCGCUCGCGC | 12.2 | 12.7 | – | – | –
9 | UCGUAUGCGGCGGCCGCCACUCGCGGAUAACGAGAGCUUAACAUGAGGAUCACCCAUGUGUCAUGGAGGACCGGGCCCAUUCACA | 29.2 | 31.4 | – | – | –
10 | AGUAAUAAUAUAAAUAAUAUUAGGUCAUGGCGAGGACCGGUACGGCCGCCACUCGGUUACAUGAGGAUCACCCAUGUCCCGCUUA | – | – | 30.5 | 34.6 | –
11 | UGUCAUGGAAACAUGACAGGUUCUACCGGUCGAGGACCGGUACGGCCGCCACUCGAUUGGUGGCACAUGAGGAUCACCCAUGUUA | 25.2 | 25.2 | – | – | –
12 | AUCAUAAUAGACUCGUUUGAUUAUAUGGAACGAGGACCGGUACGGCCGCCACUCGUGAUUUACAUGAGGAUCACCCAUGUUAGCA | – | – | 15.7 | 13.9 | –
13 | GACGAUAUGAUACGUCAGCAAUCCUCGAAACGAGGACCGGUACGGCCGCCACUCGAGUGAUACACAUGAGGAUCACCCAUGUACC | – | – | 39.3 | 53.2 | –
14 | UUCUUUAAGUCGGCCGCCACUGAAACAUGAGGAUCACCCAUGUAUAUUUGUGUAAAGGUGGAUUACAGGACCGGGACUAUAGUAA | – | – | 12 | 12 | –
15 | AUAUAUACAUGAGGAUCACCCAUGUUAUUACGAGGACCGGUACGGCCGCCACUCGAUAGAGUAGAAGUAAAUUGUAAUUCAUGUU | – | – | 12.4 | 12.6 | –
16 | UAUAUAUAUCACUAACUGUUGUGGACGUCUCGAGGACCGGUACGGCCGCCACUCGGGCGGCCUCACAUGAGGAUCACCCAUGUCC | – | – | 125 | 110 | –
17 | AGCACGGUGAUGGUAGCCGGACGCUAGGUACGAGGACCGGUACGGCCGCCACUCGAAGUCCUACGACAUGAGGAUCACCCAUGUA | 53.5 | 40.5 | – | – | –
18 | ACAUGAGGAUCACCCAUGUGCAUCACCCGACGAGGACCGGUACGGCCGCCACUCGGGUAUAUAUUUGCAUCGGGUGAUUUUACGU | 19.6 | 14.9 | – | – | –
19 | GCGACCCUGAGAUCCUACGUAACGUGAACACGAGGACCGGUACGGCCGCCACUCGAGAGAACAUGAGGAUCACCCAUGUCUGAGC | – | – | 32.9 | 88.5 | –
20 | AGUUCCAGGUCGGCCGCCACUGGCAUGGCCGGUCCUCGGACUUACAUGAGGAUCACCCAUGUGAACAGGACCGGGACCGCAUGGG | – | – | 38.3 | 48.2 | –
21 | ACAUGAGGAUCACCCAUGUGUGUAAGUCCUCGAGGACCGGUACGGCCGCCACUCGAACGAGUGUAACAUACUUGUUACAAGUAUG | 24 | 24.4 | – | – | –
22 | ACAUUGCGCUCGGCCGCCACUGGCUAUAGAUUUAUAGCAUUAAUGAACAUGAGGAUCACCCAUGUCAGGACCGGGAGCGAACCAU | 12.7 | 14.5 | – | – | –

Row | Sequence | apparent Kd (MS2 coat protein [1]; [3]) [nM] | apparent Kd (MS2 coat protein [1]; [4]) [nM] | apparent Kd (MS2 coat protein [1]; [5]) [nM] | apparent Kd (MS2 coat protein [1]; [6]) [nM] | other results
23 | UCGCCCGGGUCGGCCGCCACUGCGGUGAUGUGACAUGAGGAUCACCCAUGUUGUCAUGUGGCACAUAGGACCGGGACCCGGGCGA | – | – | 30.5 | 29.9 | –
24 | GGAUAGGACACGGCCGCCACUGCGGCUAGAUACUAGCACAUUUCCUCACAUGAGGAUCACCCAUGUAGGACCGGGUGUCCUAUCG | – | – | 95.7 | 132 | –
25 | GCAUCCUAGUCGGCCGCCACUGCAAUUGUAAUACUGCUACAUGAACAUGAGGAUCACCCAUGUAGCAGGACCGGGACUAGGAUGC | 164 | 27 | – | – | –
26 | GGAAAAGAAAGAAAAGAAAUCCCUCCCUCCCGAGGACCGGUACGGCCGCCACUCGCCCUCCCUCCCACAUGAGGAUCACCCAUGU | – | – | 23.5 | 23.4 | –
27 | AAUGGCCGUACCGGAAGGGUGAUCCUCAAACGAGGACCGGUACGGCCGCCACUCGAUAACAUGAGGAUCACCCAUGUAAUACAUA | – | – | 366 | 318 | –
28 | GGAUAGGACACGGCCGCCACUGCCUAGGAUACUAGAAACAUUUCCUCACAUGAGGAUCACCCAUGUAGGACCGGGUGUCCUAUCG | – | – | 134 | 267 | –
29 | AAUGAGUGGUGGUCAAGUGAUCCUCAUGAACGAGGACCGGUACGGCCGCCACUCGAUAACAUGAGGAUCACCCAUGUAAUAAUAA | – | – | 16.5 | 14.8 | –
30 | UAAUCAGUGCCGGUUCUCGGAUCCUCAUGUCGAGGACCGGUACGGCCGCCACUCGAAACAUGAGGAUCACCCAUGUAAUAAUAAU | – | – | 89.6 | 65.8 | –
31 | GCAUCCUAGUCGGCCGCCACUGGUAUCAACACCUUCACCCGUGUGCACAUGAGGAUCACCCAUGUUAGGACCGGGACUAGGAUGC | 8.4 | 8.5 | – | – | –
32 | AUCGUACCUAGUGAUACCAGCAAGUGAUCAUAACAUGAGGAUCACCCAUGUAAUCAGUGAUGCCCUUGGCAGCAUAAUCGUUACA | – | – | – | – | apparent Kd (MS2 coat protein [2]; [7]): 193 nM; apparent Kd (MS2 coat protein [2]; [8]): 155 nM
33 | ACUCGGUGUUUGUUGCUCCGAGUUUAUGAUACCAGUUAGUUUUAUGGCCCUUGGCAGCAUAGGACAUGAGGAUCACCCAUGUGUU | – | – | – | – | apparent Kd (MS2 coat protein [2]; [7]): 31.7 nM; apparent Kd (MS2 coat protein [2]; [8]): 53.8 nM
34 | GGAUUCAACUCGGCCGCCACUGGUGAUCCUAAUGUACAUGAGGAUCACCCAUGUACAUGAGAAUAUAGGACCGGGAGAUAAGUUA | 29 | 24.2 | – | – | –
35 | CUUGACAUGAGGAUCACCCAUGUUGGUAAACGAGGACCGGUACGGCCGCCACUCGGUUACGUGUAGUACCGGUAAGAUCCAGGGU | 29.3 | 27.1 | – | – | –
36 | ACGAACGAUAGUGAUACCAGACGAACAUGAGGAUCACCCAUGUUAUACACAUGGUUUAUUGUCCCUUGGCAGCACUUUAAGUUCG | – | – | – | – | apparent Kd (MS2 coat protein [2]; [9]): 147 nM; apparent Kd (MS2 coat protein [2]; [10]): 89.6 nM
37 | GCCCUUGGCAGCGAUACCAGCCAAAAUUAAAAUAAACCUCUACAUGAGGAUCACCCAUGUGGCCCUUGGCAGCGAUACCAGCAAA | – | – | – | – | apparent Kd (MS2 coat protein [2]; [9]): 49.7 nM; apparent Kd (MS2 coat protein [2]; [10]): 76.4 nM
38 | UACUUGCUGACGGCCGCCACUAGAACAUGAGGAUCACCCAUGUAUGGCGGCCGUCAUGGGUGGACUAGGACCGGGUCAGCAAGAU | – | – | 9.84 | 13.6 | –
39 | GUCCAAAGGUCGGCCGCCACUGUAGGAUGUGUUCUUUCACAUGAGGAUCACCCAUGUUGUUAUUAUAGGACCGGGAUUGUAGGAC | – | – | 20.5 | 18.5 | –
40 | GUGUGGAGCUCGGCCGCCACUCAAACAUGAGGAUCACCCAUGUAAAACAUGAGGAUCACCCAUGUGAGGACCGGGAGAAACACGA | – | – | 338 | 404 | –
41 | CAUGAAGUAACUGAUACCAGUGUACUGACAUGAGGAUCACCCAUGUUGGGUUUUGUUGUACACCCUUGGCAGCAGAAUCUUUAUG | – | – | – | – | apparent Kd (MS2 coat protein [2]; [9]): 69.1 nM; apparent Kd (MS2 coat protein [2]; [10]): 110 nM
42 | UUCUGGUCCCGUGAUACCAGAGACAUGAGGAUCACCCAUGUACAUGAGGAUCACCCAUGUUUCCCUUGGCAGCACUGUAGGGAGC | – | – | – | – | apparent Kd (MS2 coat protein [2]; [9]): 196 nM; apparent Kd (MS2 coat protein [2]; [10]): 1220 nM
43 | AAUAACAUGAGGAUCACCCAUGUAAAAGAUACCAGAUGCAUGAUGAUCCCUUGGCAGCUUAAACGCGAUUGGAAACAAUCGCGAA | – | – | – | – | apparent Kd (MS2 coat protein [2]; [7]): 27.6 nM; apparent Kd (MS2 coat protein [2]; [8]): 148 nM
44 | CUACAUUUGUAGAAACCGGUCAACAUUAUUCGAGGACCGGUACGGCCGCCACUCGUAUAUUUUUAUACAUGAGGAUCACCCAUGU | 12 | 11.4 | – | – | –
